# Measured values taken from ChEMBL document CHEMBL1955865, “Synthesis of novel spirooxindole derivatives by one pot multicomponent reaction and their antimicrobial activity” (2012).
# What was measured:
# [1] = Antifungal activity against Malassezia pachydermatis at 1000 ug/disc after 48 hrs by disc diffusion assay; assay type: functional
# Method in brief: (§1)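 Fungal disc diffusion with inoculum from SDA spores (filamentous) or SDB culture (yeast). Test cultures were swabbed on agar, and discs at 1000 µg/disc were left 30 min at room temperature, with a solvent negative control. Plates were incubated 48 h at 27 °C. Zone of inhibition was measured in mm, and the experiment was repeated twice.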
# Candida albicans [2] = test: Antifungal activity against Candida albicans MTCC 227 at 1000 ug/disc after 48 hrs by disc diffusion assay; assay type: functional; details: MTCC 227, 48 h, read-out: IZ; method in brief: as §1
# Botrytis cinerea [3] = test: Antifungal activity against Botrytis cinerea at 1000 ug/disc after 48 hrs by disc diffusion assay; assay type: functional; details: read-out: IZ; method in brief: as §1
# Staphylococcus aureus [4] = test: Antibacterial activity against Staphylococcus aureus MTCC 96 after 24 hrs by twofold serial dilution method; assay type: functional; details: MTCC 96, 24 h
# Method in brief: (§2)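 Bacteria grown in Mueller Hinton broth for 24 h at 37 °C and diluted to about 10^4 CFU/ml. Compound in 2% DMSO was serially diluted two-fold (1000 to 15.62 µg/ml) in medium in 96-well plates and inoculated. Plates were incubated 24 h at 37 °C. 5 µl of broth was spotted onto MHA, and MIC was taken as the lowest concentration with no visible growth on agar.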
# Staphylococcus aureus [5] = test: Antibacterial activity against methicillin-resistant Staphylococcus aureus after 24 hrs by twofold serial dilution method; assay type: functional
# Method in brief: (§3)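 Broth microdilution in MHB following the standard bacterial reference method. Compound was dissolved in DMSO (2%) and serially diluted two-fold from 1000 to 15.62 µg/ml in 96-well plates, with an inoculum of about 10^4 CFU/ml. Streptomycin and ciprofloxacin were positive controls. After 24 h at 37 °C, 5 µl of broth was subcultured on MHA. MIC was the lowest concentration without visible growth on agar.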
# Micrococcus luteus [6] = test: Antibacterial activity against Micrococcus luteus after 24 hrs by twofold serial dilution method; assay type: functional; method in brief: as §2
# Klebsiella aerogenes [7] = test: Antibacterial activity against Enterobacter aerogenes MTCC 111 after 24 hrs by twofold serial dilution method; assay type: functional; details: MTCC 111, 24 h; method in brief: as §2
# Proteus vulgaris [8] = test: Antibacterial activity against Proteus vulgaris MTCC 1771 after 24 hrs by twofold serial dilution method; assay type: functional; details: MTCC 1771, 24 h; method in brief: as §2
# Klebsiella pneumoniae [9] = test: Antibacterial activity against Klebsiella pneumoniae MTCC 109 after 24 hrs by twofold serial dilution method; assay type: functional; details: MTCC 109, 24 h; method in brief: as §2
# Salmonella typhimurium [10] = test: Antibacterial activity against Salmonella Typhimurium MTCC 1251 after 24 hrs by two-fold serial dilution method; assay type: functional, Salmonella enterica subsp. enterica serovar Typhimurium; details: Salmonella enterica, MTCC 1251, 24 h; method in brief: as §2
# [11] = system: Salmonella enterica subsp. enterica serovar Paratyphi B; test: Antibacterial activity against Salmonella paratyphi B after 24 hrs by twofold serial dilution method; assay type: functional; method in brief: as §3
# [12] = Antifungal activity against Malassezia pachydermatis after 48 to 72 hrs by twofold serial dilution method; assay type: functional
# Method in brief: (§4)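 Broth two-fold serial dilution, 1000 to 15.62 µg/ml, with compound dissolved in 2% DMSO, in 96-well plates. Filamentous fungal spores came from 10-day SDA slants at 28 °C, and yeast from SDB grown 48 h at 28 °C. Incubation was 48-72 h at 28 °C. MIC was the lowest concentration with no visible fungal growth.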
# Candida albicans [13] = test: Antifungal activity against Candida albicans MTCC 227 after 48 to 72 hrs by twofold serial dilution method; assay type: functional; method in brief: as §4
# Botrytis cinerea [14] = test: Antifungal activity against Botrytis cinerea after 48 to 72 hrs by twofold serial dilution method; assay type: functional; method in brief: as §4
# Staphylococcus aureus [15] = test: Ratio of streptomycin MIC to compound MIC for methicillin-resistant Staphylococcus aureus; assay type: functional
# Staphylococcus aureus [16] = test: Ratio of ciprofloxacin MIC to compound MIC for methicillin-resistant Staphylococcus aureus; assay type: functional
# Micrococcus luteus [17] = test: Ratio of ciprofloxacin MIC to compound MIC for Micrococcus luteus; assay type: functional
# Salmonella typhimurium [18] = test: Ratio of ciprofloxacin MIC to compound MIC for Salmonella Typhimurium MTCC 1251; assay type: functional, Salmonella enterica subsp. enterica serovar Typhimurium
# Candida albicans [19] = test: Ratio of fluconazole MIC to compound MIC for Candida albicans MTCC 227; assay type: functional
# Staphylococcus aureus [20] = test: Antibacterial activity against Staphylococcus aureus MTCC 96 at 1000 ug/disc after 24 hrs by disc diffusion assay; assay type: functional; details: MTCC 96, 24 h, read-out: IZ
# Method in brief: (§5)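 Disc diffusion on Mueller Hinton agar. Cultures (about 10^4 CFU/ml) were swabbed on and dried 10 min. Discs loaded at 1000 µg/disc were left 30 min at room temperature for diffusion, with a solvent negative control. Plates were incubated 24 h at 37 °C. Inhibition zones were measured in mm, and the experiment was done twice.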
# Staphylococcus aureus [21] = test: Antibacterial activity against methicillin-resistant Staphylococcus aureus at 1000 ug/disc after 24 hrs by disc diffusion assay; assay type: functional; details: read-out: IZ
# Method in brief: (§6)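 Disc diffusion on Mueller Hinton agar. Bacteria were grown 24 h at 37 °C in MHB and diluted to about 10^4 CFU/ml, swabbed onto plates and dried 10 min. Discs were loaded at 1000 μg/disc and held 30 min at room temperature for diffusion. Solvent served as negative control. After 24 h at 37 °C, inhibition zones were read in mm; run twice.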
# Micrococcus luteus [22] = test: Antibacterial activity against Micrococcus luteus at 1000 ug/disc after 24 hrs by disc diffusion assay; assay type: functional; details: read-out: IZ; method in brief: as §5
# Klebsiella aerogenes [23] = test: Antibacterial activity against Enterobacter aerogenes MTCC 111 at 1000 ug/disc after 24 hrs by disc diffusion assay; assay type: functional; details: MTCC 111, 24 h, read-out: IZ; method in brief: as §5
# Proteus vulgaris [24] = test: Antibacterial activity against Proteus vulgaris MTCC 1771 at 1000 ug/disc after 24 hrs by disc diffusion assay; assay type: functional; details: MTCC 1771, 24 h, read-out: IZ; method in brief: as §5
# Klebsiella pneumoniae [25] = test: Antibacterial activity against Klebsiella pneumoniae MTCC 109 at 1000 ug/disc after 24 hrs by disc diffusion assay; assay type: functional; details: MTCC 109, 24 h, read-out: IZ; method in brief: as §5
# Salmonella typhimurium [26] = test: Antibacterial activity against Salmonella Typhimurium MTCC 1251 at 1000 ug/disc after 24 hrs by disc diffusion assay; assay type: functional, Salmonella enterica subsp. enterica serovar Typhimurium; details: Salmonella enterica, MTCC 1251, 24 h; read-out: IZ; method in brief: as §5
# [27] = system: Salmonella enterica subsp. enterica serovar Paratyphi B; test: Antibacterial activity against Salmonella paratyphi B at 1000 ug/disc after 24 hrs by disc diffusion assay; assay type: functional; details: read-out: IZ; method in brief: as §6
compound,measurement,setting,value
CC(=O)N1C(=O)C2(C3=C(CN2C)C(=O)c2ccccc2C3=O)c2ccccc21 (configuration not stated),inhibition zone (IZ),[1],19 mm
same,zone of inhibition at 1000 µg/disc,Candida albicans [2],18 mm
same,zone of inhibition at 1000 µg/disc,Botrytis cinerea [3],15 mm
same,MIC,Staphylococcus aureus [4],31.2 µg/mL
same,MIC,Staphylococcus aureus [5],62.5 µg/mL
same,MIC,Micrococcus luteus [6],15.6 µg/mL
same,MIC,Klebsiella aerogenes [7],15.6 µg/mL
same,MIC,Proteus vulgaris [8],< 15.6 µg/mL
same,MIC,Klebsiella pneumoniae [9],15.6 µg/mL
same,MIC,Salmonella typhimurium [10],15.6 µg/mL
same,MIC,[11],< 15.6 µg/mL
same,MIC,[12],15.6 µg/mL
same,MIC,Candida albicans [13],31.2 µg/mL
same,MIC,Botrytis cinerea [14],125 µg/mL
same,Ratio,Staphylococcus aureus [15],>1.6
same,Ratio,Staphylococcus aureus [16],>1.6
same,Ratio,Micrococcus luteus [17],>6.4
same,Ratio,Salmonella typhimurium [18],>6.4
same,Ratio,Candida albicans [19],>3.2
same,zone of inhibition at 1000 µg/disc,Staphylococcus aureus [20],18 mm
same,zone of inhibition at 1000 µg/disc,Staphylococcus aureus [21],16 mm
same,zone of inhibition at 1000 µg/disc,Micrococcus luteus [22],22 mm
same,zone of inhibition at 1000 µg/disc,Klebsiella aerogenes [23],21 mm
same,zone of inhibition at 1000 µg/disc,Proteus vulgaris [24],26 mm
same,zone of inhibition at 1000 µg/disc,Klebsiella pneumoniae [25],24 mm
same,zone of inhibition at 1000 µg/disc,Salmonella typhimurium [26],24 mm
same,zone of inhibition at 1000 µg/disc,[27],28 mm
